Assay results taken from ChEMBL document CHEMBL1156941, “Discovery of small molecule isozyme non-specific inhibitors of mammalian acetyl-CoA carboxylase 1 and 2” (Bioorg Med Chem Lett, 2010).

Columns and labels:
Acetyl-CoA carboxylase 2 = Acetyl-CoA carboxylase 2 (Homo sapiens, UniProt O00763); assay: Inhibition of human recombinant ACC2 expressed in CHO cells after 1 hr by fluorescence reader; assay type: cell-based
How it was run: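 Purified recombinant human ACC2, from conditioned medium captured on avidin resin and eluted with biotin, then dialyzed. Compounds in DMSO, final DMSO 1%. Run 1 h at room temperature. ADP measured by Transcreener fluorescence polarization after a further 1 h.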

Acetyl-CoA carboxylase 1 = Acetyl-CoA carboxylase 1 (Rattus norvegicus, UniProt P11497); assay: Inhibition of rat liver ACC1 after 7 mins by liquid scintillation counter
[1] = Volume of distribution at steady state in rat at 1 mg/kg, iv; assay type: ADME, organism-based; parameters: dose 1 mg/kg, route intravenous; conditions: in vivo, read-out: Vdss
How it was run: (§1)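 Rat pharmacokinetics. Intravenous dose 1 mg/kg, giving CL in mL/min/kg and Vdss in L/kg. Oral dose 5 mg/kg, giving Cmax in ng/mL, %F and t1/2 in h.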

[2] = Clearance in rat at 1 mg/kg, iv; assay type: ADME, organism-based; parameters: dose 1 mg/kg, route intravenous; conditions: in vivo; how it was run: as §1
[3] = Half life in rat at 5 mg/kg, po; assay type: ADME, organism-based; parameters: dose 5 mg/kg, route oral; conditions: in vivo; how it was run: as §1
[4] = Cmax in rat at 5 mg/kg, po; assay type: ADME, organism-based; parameters: dose 5 mg/kg, route oral; conditions: in vivo; how it was run: as §1
[5] = Oral bioavailability in rat at 5 mg/kg; assay type: ADME, organism-based; conditions: in vivo; how it was run: as §1
[6] = Oral bioavailability in rat at 3 mg/kg administered with lipid emulsion; assay type: ADME, organism-based; conditions: in vivo
[7] = Clearance in Beagle dog at 1 mg/kg, iv administered with 40% PEG400 and 60% glycerol; assay type: ADME, organism-based, Canis lupus familiaris; parameters: dose 1 mg/kg, route intravenous; conditions: in vivo
[8] = Half life in rat at 1 mg/kg, iv administered with methylcellulose; assay type: ADME, organism-based; parameters: dose 1 mg/kg, route intravenous; conditions: in vivo
[9] = Oral bioavailability in rat at 3 mg/kg administered with spray-dried dispersion; assay type: ADME, organism-based; conditions: in vivo
[10] = Volume of distribution at steady state in Beagle dog at 1 mg/kg, iv administered with 40% PEG400 and 60% glycerol; assay type: ADME, organism-based, Canis lupus familiaris; parameters: dose 1 mg/kg, route intravenous; conditions: in vivo, read-out: Vdss
[11] = Clearance in rat at 1 mg/kg, iv administered with methylcellulose; assay type: ADME, organism-based; parameters: dose 1 mg/kg, route intravenous; conditions: in vivo
[12] = Half life in Beagle dog at 1 mg/kg, iv administered with 40% PEG400 and 60% glycerol; assay type: ADME, organism-based, Canis lupus familiaris; parameters: dose 1 mg/kg, route intravenous; conditions: in vivo
[13] = Volume of distribution at steady state in rat at 1 mg/kg, iv administered with methylcellulose; assay type: ADME, organism-based; parameters: dose 1 mg/kg, route intravenous; conditions: in vivo, read-out: Vdss
[14] = Oral bioavailability in rat at 3 mg/kg administered with methylcellulose; assay type: ADME, organism-based; conditions: in vivo

Acetyl-CoA carboxylase 2, sequence (O00763 whole entry): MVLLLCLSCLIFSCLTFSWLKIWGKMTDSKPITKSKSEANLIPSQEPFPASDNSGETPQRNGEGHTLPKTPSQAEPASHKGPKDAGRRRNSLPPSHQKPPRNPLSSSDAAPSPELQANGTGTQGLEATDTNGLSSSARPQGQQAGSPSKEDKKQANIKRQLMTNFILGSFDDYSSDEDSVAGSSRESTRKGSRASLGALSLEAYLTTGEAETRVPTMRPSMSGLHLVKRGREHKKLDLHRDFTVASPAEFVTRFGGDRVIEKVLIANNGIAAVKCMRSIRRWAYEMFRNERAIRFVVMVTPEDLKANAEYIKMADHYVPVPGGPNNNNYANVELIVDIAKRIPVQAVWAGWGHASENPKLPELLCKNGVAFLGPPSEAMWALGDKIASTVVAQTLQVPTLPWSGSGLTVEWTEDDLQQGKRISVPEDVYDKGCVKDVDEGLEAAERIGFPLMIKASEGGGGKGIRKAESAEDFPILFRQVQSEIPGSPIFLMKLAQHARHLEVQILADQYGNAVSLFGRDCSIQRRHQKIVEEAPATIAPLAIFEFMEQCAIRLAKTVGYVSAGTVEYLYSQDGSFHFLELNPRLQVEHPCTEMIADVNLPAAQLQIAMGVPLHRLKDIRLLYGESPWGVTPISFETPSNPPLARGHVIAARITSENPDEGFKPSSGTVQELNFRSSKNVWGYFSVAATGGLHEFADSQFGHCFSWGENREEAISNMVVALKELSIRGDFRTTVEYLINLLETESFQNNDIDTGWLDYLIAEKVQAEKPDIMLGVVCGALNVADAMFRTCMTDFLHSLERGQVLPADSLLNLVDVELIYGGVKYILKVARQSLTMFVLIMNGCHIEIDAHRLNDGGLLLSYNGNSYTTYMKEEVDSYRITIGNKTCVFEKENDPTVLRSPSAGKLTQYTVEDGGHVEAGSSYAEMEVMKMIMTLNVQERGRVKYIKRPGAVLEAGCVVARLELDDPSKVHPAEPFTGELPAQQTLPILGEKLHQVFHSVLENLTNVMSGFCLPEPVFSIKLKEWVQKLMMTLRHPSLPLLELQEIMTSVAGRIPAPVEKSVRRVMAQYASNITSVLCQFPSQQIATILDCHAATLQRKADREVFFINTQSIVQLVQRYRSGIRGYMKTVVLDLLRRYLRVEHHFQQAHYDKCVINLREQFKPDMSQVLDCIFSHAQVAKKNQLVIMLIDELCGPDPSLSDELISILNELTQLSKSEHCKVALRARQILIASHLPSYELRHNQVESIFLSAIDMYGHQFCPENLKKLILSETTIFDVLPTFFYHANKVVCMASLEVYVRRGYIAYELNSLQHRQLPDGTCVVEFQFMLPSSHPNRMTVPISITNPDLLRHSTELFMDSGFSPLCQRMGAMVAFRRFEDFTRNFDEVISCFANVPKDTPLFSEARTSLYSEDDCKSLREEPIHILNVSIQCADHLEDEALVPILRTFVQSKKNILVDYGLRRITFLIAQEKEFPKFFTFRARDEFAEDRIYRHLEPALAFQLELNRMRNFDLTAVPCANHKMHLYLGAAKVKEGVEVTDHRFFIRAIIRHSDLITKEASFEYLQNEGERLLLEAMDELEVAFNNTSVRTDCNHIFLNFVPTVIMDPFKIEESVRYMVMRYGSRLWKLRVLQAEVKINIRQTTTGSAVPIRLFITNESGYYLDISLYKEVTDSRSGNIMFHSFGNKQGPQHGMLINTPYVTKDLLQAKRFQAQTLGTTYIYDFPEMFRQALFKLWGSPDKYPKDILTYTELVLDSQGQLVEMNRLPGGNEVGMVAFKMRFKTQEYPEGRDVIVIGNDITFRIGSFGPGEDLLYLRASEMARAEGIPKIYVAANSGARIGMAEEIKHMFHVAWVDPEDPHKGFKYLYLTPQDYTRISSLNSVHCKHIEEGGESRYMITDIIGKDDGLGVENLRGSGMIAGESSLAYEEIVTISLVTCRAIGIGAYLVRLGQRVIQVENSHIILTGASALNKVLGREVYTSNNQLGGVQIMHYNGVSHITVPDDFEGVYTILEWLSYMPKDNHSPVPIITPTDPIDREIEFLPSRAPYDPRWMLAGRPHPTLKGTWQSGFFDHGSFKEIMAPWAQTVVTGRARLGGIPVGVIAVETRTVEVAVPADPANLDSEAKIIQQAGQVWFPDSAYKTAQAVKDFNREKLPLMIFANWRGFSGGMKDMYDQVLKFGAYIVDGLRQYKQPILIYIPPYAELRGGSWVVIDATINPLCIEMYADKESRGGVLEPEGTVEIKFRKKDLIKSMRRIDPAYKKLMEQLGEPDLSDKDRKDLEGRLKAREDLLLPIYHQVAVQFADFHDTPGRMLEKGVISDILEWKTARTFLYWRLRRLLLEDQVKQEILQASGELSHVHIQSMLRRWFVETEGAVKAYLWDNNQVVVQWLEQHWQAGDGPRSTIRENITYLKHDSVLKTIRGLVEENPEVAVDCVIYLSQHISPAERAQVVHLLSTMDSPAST

COc1cccc2c1C(=O)CC1(CCN(C(=O)c3ccc4[nH]c(C)nc4c3)CC1)O2
IC50 (Acetyl-CoA carboxylase 2): > 1000 nM
IC50 (Acetyl-CoA carboxylase 1): 663 nM

Cc1cc(C(=O)N2CCC3(CC2)CC(=O)c2cc(-c4ccn(C)n4)ccc2O3)cc2cn[nH]c12
IC50 (Acetyl-CoA carboxylase 2): 6.1 nM
IC50 (Acetyl-CoA carboxylase 1): 31 nM

Cc1cc(-c2ccc3c(c2)C(=O)CC2(CCN(C(=O)c4cc(C)c5[nH]ncc5c4)CC2)O3)n[nH]1
IC50 (Acetyl-CoA carboxylase 2): 7.6 nM
IC50 (Acetyl-CoA carboxylase 1): 18 nM

COc1cccc2c1C(=O)CC1(CCN(C(=O)c3ccc4[nH]c(-c5ccccn5)nc4c3)CC1)O2
IC50 (Acetyl-CoA carboxylase 2): 12 nM
IC50 (Acetyl-CoA carboxylase 1): 26 nM

Cc1cc(C)c2c(c1)C(=O)CC1(CCN(C(=O)c3cccc4cn[nH]c34)CC1)O2
IC50 (Acetyl-CoA carboxylase 2): > 1000 nM

COc1cccc2c1C(=O)CC1(CCN(C(=O)c3cccc4cn[nH]c34)CC1)O2
IC50 (Acetyl-CoA carboxylase 2): > 1000 nM

Cc1cc(C(=O)N2CCC3(CC2)CC(=O)c2nc(N)ccc2O3)cc2cn[nH]c12
IC50 (Acetyl-CoA carboxylase 1): 1350 nM

Cc1cc(C(=O)N2CCC3(CC2)CC(=O)c2c(ccnc2OC(C)C)O3)cc2cn[nH]c12
IC50 (Acetyl-CoA carboxylase 2): 4.5 nM
IC50 (Acetyl-CoA carboxylase 1): 30 nM

COc1cccc2c1C(=O)CC1(CCN(C(=O)c3ccc4nn[nH]c4c3)CC1)O2
IC50 (Acetyl-CoA carboxylase 2): 505 nM
IC50 (Acetyl-CoA carboxylase 1): 2970 nM

Cc1ccc2cc(CC3CCN(C(=O)c4cccc5cn[nH]c45)CC3)ccc2n1
Vd [1]: 2.4 L/kg
IC50 (Acetyl-CoA carboxylase 1): 3380 nM
clearance [2]: 44.3 mL/min/kg
half-life [3]: 1.7 h
Cmax [4]: 617 ng/mL
bioavailability [5]: 45%

Cc1ccc2cc(CC3CCN(C(=O)c4cccc(-c5cn[nH]c5)c4)CC3)ccc2n1
IC50 (Acetyl-CoA carboxylase 1): 1270 nM

Cc1ccc2cc(CC3CCN(C(=O)c4cccc(-c5cc[nH]n5)c4)CC3)ccc2n1
Vd [1]: 2.8 L/kg
IC50 (Acetyl-CoA carboxylase 1): 3010 nM
clearance [2]: 34.1 mL/min/kg
half-life [3]: 1.8 h
Cmax [4]: 91.5 ng/mL
bioavailability [5]: 7%

CNC(=O)c1cc2cc(C(=O)N3CCC4(CC3)CC(=O)c3c(OC)cccc3O4)ccc2[nH]1
IC50 (Acetyl-CoA carboxylase 2): 11 nM
IC50 (Acetyl-CoA carboxylase 1): 43 nM

Cc1ncc(-c2ccc3c(c2)C(=O)CC2(CCN(C(=O)c4cc(C)c5[nH]ncc5c4)CC2)O3)o1
IC50 (Acetyl-CoA carboxylase 2): 39 nM
IC50 (Acetyl-CoA carboxylase 1): 17 nM

COc1nccc2c1C(=O)CC1(CCN(C(=O)c3cc(C)c4[nH]ncc4c3)CC1)O2
IC50 (Acetyl-CoA carboxylase 1): 86 nM

Cc1noc(C)c1-c1ccc2c(c1)C(=O)CC1(CCN(C(=O)c3cc(C)c4[nH]ncc4c3)CC1)O2
IC50 (Acetyl-CoA carboxylase 2): 6.4 nM
IC50 (Acetyl-CoA carboxylase 1): 13 nM

Cn1cc(-c2cc3c(cn2)OC2(CCN(C(=O)c4ccc5nc(-c6ccn(C)n6)[nH]c5c4)CC2)CC3=O)cn1
IC50 (Acetyl-CoA carboxylase 1): 975 nM

Cc1cc(C(=O)N2CCC3(CC2)CC(=O)c2cc(-c4cnn(C)c4)ncc2O3)cc2cn[nH]c12
IC50 (Acetyl-CoA carboxylase 1): 24.6 nM

Cc1cc2c(cc1C)C(=O)CC1(CCN(C(=O)c3cccc4cn[nH]c34)CC1)O2
IC50 (Acetyl-CoA carboxylase 2): 400 nM

COc1nc(C)cc2c1C(=O)CC1(CCN(C(=O)c3cc(C)c4[nH]ncc4c3)CC1)O2
IC50 (Acetyl-CoA carboxylase 2): 48 nM
IC50 (Acetyl-CoA carboxylase 1): 34 nM

Cc1cc(C(=O)N2CCC3(CC2)CC(=O)c2c(ccnc2OCC(C)C)O3)cc2cn[nH]c12
IC50 (Acetyl-CoA carboxylase 2): 98 nM
IC50 (Acetyl-CoA carboxylase 1): 23 nM

Cc1nc(-c2ccc3c(c2)C(=O)CC2(CCN(C(=O)c4cc(C)c5[nH]ncc5c4)CC2)O3)co1
IC50 (Acetyl-CoA carboxylase 2): 30 nM
IC50 (Acetyl-CoA carboxylase 1): 19 nM

CCOc1nccc2c1C(=O)CC1(CCN(C(=O)c3cc(C)c4[nH]ncc4c3)CC1)O2
IC50 (Acetyl-CoA carboxylase 1): 61 nM

Cc1n[nH]c2c(C)cc(C(=O)N3CCC4(CC3)CC(=O)c3c(ccnc3OC(C)C)O4)cc12
bioavailability [6]: 8%
IC50 (Acetyl-CoA carboxylase 2): 20 nM
clearance [7]: 3.6 mL/min/kg
IC50 (Acetyl-CoA carboxylase 1): 12 nM
half-life [8]: 1.4 h
bioavailability [9]: 52%
Vd [10]: 1.6 L/kg
clearance [11]: 31 mL/min/kg
half-life [12]: 6.1 h
Vd [13]: 3.3 L/kg
bioavailability [14]: 32%

Cc1cc(C(=O)N2CCC3(CC2)CC(=O)c2cc(-c4cc[nH]n4)ccc2O3)cc2cn[nH]c12
IC50 (Acetyl-CoA carboxylase 2): 4.5 nM
IC50 (Acetyl-CoA carboxylase 1): 18 nM

COc1cccc2c1C(=O)CC1(CCN(C(=O)c3cc(C)c4[nH]c(C(N)=O)cc4c3)CC1)O2
IC50 (Acetyl-CoA carboxylase 2): 16 nM
IC50 (Acetyl-CoA carboxylase 1): 65 nM

COc1cccc2c1C(=O)CC1(CCN(C(=O)c3ccc4nc(-c5ccccc5)[nH]c4c3)CC1)O2
IC50 (Acetyl-CoA carboxylase 2): 16 nM
IC50 (Acetyl-CoA carboxylase 1): 16 nM

COc1cccc2c1C(=O)CC1(CCN(C(=O)c3ccc4[nH]c(C(N)=O)nc4c3)CC1)O2
IC50 (Acetyl-CoA carboxylase 2): 16 nM
IC50 (Acetyl-CoA carboxylase 1): 35 nM

COc1cccc2c1C(=O)CC1(CCN(C(=O)c3ccc4nc[nH]c4c3)CC1)O2
IC50 (Acetyl-CoA carboxylase 2): 111 nM
IC50 (Acetyl-CoA carboxylase 1): 216 nM

Cc1ccc2cc(CC3CCN(C(=O)c4ccnc5ccccc45)CC3)ccc2n1
IC50 (Acetyl-CoA carboxylase 1): 8910 nM

Cc1cc2c(cc1C)C(=O)CC1(CCN(C(=O)c3cc(C)c4[nH]ncc4c3)CC1)O2
IC50 (Acetyl-CoA carboxylase 2): 48 nM
IC50 (Acetyl-CoA carboxylase 1): 22 nM

COc1cccc2c1C(=O)CC1(CCN(C(=O)c3cc(C)c4[nH]ncc4c3)CC1)O2
IC50 (Acetyl-CoA carboxylase 2): 6.5 nM
IC50 (Acetyl-CoA carboxylase 1): 104 nM

COc1cc2c(cn1)OC1(CCN(C(=O)c3cc(C)c4[nH]ncc4c3)CC1)CC2=O
IC50 (Acetyl-CoA carboxylase 1): 182 nM

Cc1ccc2c(n1)C(=O)CC1(CCN(C(=O)c3cc(C)c4[nH]ncc4c3)CC1)O2
IC50 (Acetyl-CoA carboxylase 1): 366 nM

Cc1n[nH]c2ccc(C(=O)N3CCC4(CC3)CC(=O)c3ncccc3O4)cc12
IC50 (Acetyl-CoA carboxylase 2): 640 nM
IC50 (Acetyl-CoA carboxylase 1): 766 nM

COc1cccc2c1C(=O)CC1(CCN(C(=O)c3ccc4c(C)n[nH]c4c3)CC1)O2
IC50 (Acetyl-CoA carboxylase 2): 164 nM
IC50 (Acetyl-CoA carboxylase 1): 220 nM

COc1cccc2c1C(=O)CC1(CCN(C(=O)c3cc(C)c4[nH]nc(C)c4c3)CC1)O2
IC50 (Acetyl-CoA carboxylase 2): 11 nM
IC50 (Acetyl-CoA carboxylase 1): 42 nM

CCc1cc(C(=O)N2CCC3(CC2)CC(=O)c2c(OC)cccc2O3)cc2cn[nH]c12
IC50 (Acetyl-CoA carboxylase 2): 151 nM
IC50 (Acetyl-CoA carboxylase 1): 102 nM

Cc1cc(C(=O)N2CCC3(CC2)CC(=O)c2cc(-c4cnn(C)c4)ccc2O3)cc2cn[nH]c12
IC50 (Acetyl-CoA carboxylase 1): 7.5 nM

COc1cccc2c1C(=O)CC1(CCN(C(=O)c3ccc4nc(-c5cccnc5)[nH]c4c3)CC1)O2
IC50 (Acetyl-CoA carboxylase 2): 19 nM
IC50 (Acetyl-CoA carboxylase 1): 26 nM

COc1cccc2c1C(=O)CC1(CCN(C(=O)c3ccc4nc(-c5ccncc5)[nH]c4c3)CC1)O2
IC50 (Acetyl-CoA carboxylase 2): 51 nM
IC50 (Acetyl-CoA carboxylase 1): 60 nM

COc1cccc2c1C(=O)CC1(CCN(C(=O)c3ccc4nc(-c5ccnnc5)[nH]c4c3)CC1)O2
IC50 (Acetyl-CoA carboxylase 1): 101 nM

Cc1cc(C(=O)N2CCC3(CC2)CC(=O)c2ncccc2O3)cc2cn[nH]c12
IC50 (Acetyl-CoA carboxylase 1): 154 nM

Cc1n[nH]c2c(C)cc(C(=O)N3CCC4(CC3)CC(=O)c3ncccc3O4)cc12
IC50 (Acetyl-CoA carboxylase 2): 363 nM
IC50 (Acetyl-CoA carboxylase 1): 249 nM

COc1cccc2c1C(=O)CC1(CCN(C(=O)c3ccc4nc(-c5ccn(C)n5)[nH]c4c3)CC1)O2
IC50 (Acetyl-CoA carboxylase 1): 19 nM

Cc1cc(C(=O)N2CCC3(CC2)CC(=O)c2cc(-c4cn[nH]c4)ccc2O3)cc2cn[nH]c12
IC50 (Acetyl-CoA carboxylase 1): 7.4 nM

O=C1CC2(CCN(C(=O)c3cccc4cn[nH]c34)CC2)Oc2ccc(Cl)cc21
IC50 (Acetyl-CoA carboxylase 2): 2130 nM

COc1cccc2c1C(=O)CC1(CCN(C(=O)c3cc(C)c4nc[nH]c4c3)CC1)O2
IC50 (Acetyl-CoA carboxylase 2): 126 nM
IC50 (Acetyl-CoA carboxylase 1): 172 nM
